From ChEMBL document CHEMBL1141286, “Benzochromenones from the marine crinoid Comantheria rotula inhibit hypoxia-inducible factor-1 (HIF-1) in cell-based reporter assays and differentially suppress the growth of certain tumor cell lines” (J Nat Prod, 2007)
Activity calls are given as the source filed them. The calls are words filed in the database; no cut-off is given here.

Experiments:
ACHN = test: Growth inhibition of human ACHN cells; type: functional
UACC-62 = test: Growth inhibition of human UACC62 cells; type: functional
T47D [1] = test: Inhibition of 1,10-phenanthroline-induced VEGF protein secretion in human T47D cells at 10 uM after 16 hrs by ELISA; type: functional, cell-based
Method in brief: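 T47D cells stimulated with 1,10-phenanthroline, compound at 10 μM; secreted VEGF in conditioned media by ELISA, normalized to cell-lysate protein.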

NCI-H460 = test: Growth inhibition of human NCI-H460 cells; type: functional
SNB-19 = test: Growth inhibition of human SNB19 cells; type: functional
T47D [2] = test: Growth inhibition of human T47D cells; type: functional
NCI/ADR-RES = test: Growth inhibition of human NCI/ADR-RES cells; type: functional
U-251 = test: Growth inhibition of human U251 cells; type: functional
CAKI-1 = test: Growth inhibition of human CAKI1 cells; type: functional
KM12 = test: Growth inhibition of human KM12 cells; type: functional
SF-268 = test: Growth inhibition of human SF268 cells; type: functional
BT-549 = test: Growth inhibition of human BT549 cells; type: functional
A549 = test: Growth inhibition of human A549 cells; type: functional
OVCAR-5 = test: Growth inhibition of human OVACAR5 cells; type: functional
NCI-H322M = test: Growth inhibition of human NCI-H322M cells; type: functional
K562 = test: Growth inhibition of human K562 cells; type: functional
M14 = test: Growth inhibition of human M14 cells; type: functional
EKVX = test: Growth inhibition of human EKVX cells; type: functional
UO-31 = test: Growth inhibition of human UO31 cells; type: functional
MDA-MB-435 = test: Growth inhibition of human MDA-MB-435 cells; type: functional
DU-145 = test: Growth inhibition of human DU145 cells; type: functional
SK-OV-3 = test: Growth inhibition of human SK-OV3 cells; type: functional
SF-295 = test: Growth inhibition of human SF295 cells; type: functional
NCI-H226 = test: Growth inhibition of human NCI-H226 cells; type: functional
HOP-62 = test: Growth inhibition of human HOP62 cells; type: functional
LOX IMVI = test: Growth inhibition of human LOXIMVI cells; type: functional
MDA-MB-231 = test: Growth inhibition of human MDA-MB-231 cells; type: functional
SR = test: Growth inhibition of human SR cells; type: functional
PC-3 = test: Growth inhibition of human PC3 cells; type: functional
[3] = Inhibition of 1,10-phenanthroline-induced HIF1 activation in T47D cells by TK-luciferase assay; type: cell-based; details: Homo sapiens
Method in brief: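 HIF-1 reporter (pHRE-TK-Luc) assays in transfected PC-3 or T47D cells; HIF-1 induced by hypoxia or by the hypoxia mimetic 1,10-phenanthroline (10 μM); compounds at half-log concentrations; luciferase activity measured; IC50 from experiments in triplicate.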

HCT-116 = test: Growth inhibition of human HCT116 cells; type: functional
HCC 2998 = test: Growth inhibition of human HCC2998 cells; type: functional
RXF 393 = test: Growth inhibition of human RXF393 cells; type: functional
NCI-H23 = test: Growth inhibition of human NCI-H23 cells; type: functional
SF-539 = test: Growth inhibition of human SF539 cells; type: functional
Malme-3M = test: Growth inhibition of human MALME-3M cells; type: functional
MCF7 = test: Growth inhibition of human MCF7 cells; type: functional
OVCAR-8 = test: Growth inhibition of human OVACAR8 cells; type: functional
[4] = read-out: Log LC50 (the source's name) (converted)

Compound: CCCc1cc(=O)c2c(OC)c3c(OC)cc(OC)cc3cc2o1
- GI50 (ACHN): > 100 µM
- CC50 (ACHN; [4]): > 100 µM
- TGI (ACHN; read-out: Log TGI (converted)): > 100 µM
- GI50 (UACC-62): > 100 µM
- LC50 (lethal concentration, 50% cell kill) (UACC-62): > 100 µM
- TGI (UACC-62; read-out: Log TGI (converted)): > 100 µM
- Activity (T47D [1]): inactive
- GI50 (NCI-H460): 85.1 µM
- CC50 (NCI-H460; [4]): > 100 µM
- TGI (NCI-H460; read-out: Log TGI (converted)): > 100 µM
- GI50 (SNB-19): > 100 µM
- LC50 (SNB-19): > 100 µM
- TGI (SNB-19; read-out: Log TGI (converted)): > 100 µM
- GI50 (T47D [2]): 16.6 µM
- LC50 (T47D [2]): > 100 µM
- TGI (T47D [2]; read-out: Log TGI (converted)): > 100 µM
- GI50 (NCI/ADR-RES): 74.1 µM
- LC50 (concentration killing 50% of cells) (NCI/ADR-RES): > 100 µM
- TGI (NCI/ADR-RES; read-out: Log TGI (converted)): > 100 µM
- GI50 (U-251): > 100 µM
- LC50 (U-251): > 100 µM
- TGI (U-251; read-out: Log TGI (converted)): > 100 µM
- GI50 (CAKI-1): > 100 µM
- LC50 (CAKI-1): > 100 µM
- TGI (CAKI-1; read-out: Log TGI (converted)): > 100 µM
- GI50 (KM12): 87.1 µM
- CC50 (KM12; [4]): > 100 µM
- TGI (KM12; read-out: Log TGI (converted)): > 100 µM
- GI50 (SF-268): > 100 µM
- LC50 (SF-268): > 100 µM
- TGI (SF-268; read-out: Log TGI (converted)): > 100 µM
- GI50 (BT-549): 66.1 µM
- LC50 (BT-549): > 100 µM
- TGI (BT-549; read-out: Log TGI (converted)): > 100 µM
- GI50 (A549): 58.9 µM
- CC50 (A549; [4]): > 100 µM
- TGI (A549; read-out: Log TGI (converted)): > 100 µM
- GI50 (OVCAR-5): > 100 µM
- LC50 (OVCAR-5): > 100 µM
- TGI (OVCAR-5; read-out: Log TGI (converted)): > 100 µM
- GI50 (NCI-H322M): > 100 µM
- CC50 (NCI-H322M; [4]): > 100 µM
- TGI (NCI-H322M; read-out: Log TGI (converted)): > 100 µM
- GI50 (K562): 39.8 µM
- CC50 (K562; [4]): > 100 µM
- TGI (K562; read-out: Log TGI (converted)): > 100 µM
- GI50 (M14): 67.6 µM
- LC50 (50% lethal concentration) (M14): 34.7 µM
- TGI (M14; read-out: Log TGI (converted)): > 100 µM
- GI50 (EKVX): 100 µM
- CC50 (EKVX; [4]): > 100 µM
- TGI (EKVX; read-out: Log TGI (converted)): > 100 µM
- GI50 (UO-31): 42.7 µM
- LC50 (UO-31): > 100 µM
- TGI (UO-31; read-out: Log TGI (converted)): > 100 µM
- GI50 (MDA-MB-435): 97.7 µM
- LC50 (MDA-MB-435): > 100 µM
- TGI (MDA-MB-435; read-out: Log TGI (converted)): > 100 µM
- GI50 (DU-145): 81.3 µM
- CC50 (DU-145; [4]): > 100 µM
- TGI (DU-145; read-out: Log TGI (converted)): > 100 µM
- GI50 (SK-OV-3): > 100 µM
- LC50 (SK-OV-3): > 100 µM
- TGI (SK-OV-3; read-out: Log TGI (converted)): > 100 µM
- GI50 (SF-295): 53.7 µM
- LC50 (SF-295): > 100 µM
- TGI (SF-295; read-out: Log TGI (converted)): > 100 µM
- GI50 (NCI-H226): > 100 µM
- CC50 (NCI-H226; [4]): > 100 µM
- TGI (NCI-H226; read-out: Log TGI (converted)): > 100 µM
- GI50 (HOP-62): 57.5 µM
- CC50 (HOP-62; [4]): > 100 µM
- TGI (HOP-62; read-out: Log TGI (converted)): > 100 µM
- GI50 (LOX IMVI): 69.2 µM
- LC50 (LOX IMVI): > 100 µM
- TGI (LOX IMVI; read-out: Log TGI (converted)): > 100 µM
- GI50 (MDA-MB-231): 25.7 µM
- LC50 (MDA-MB-231): > 100 µM
- TGI (MDA-MB-231; read-out: Log TGI (converted)): > 100 µM
- GI50 (SR): 39.8 µM
- CC50 (SR; [4]): > 100 µM
- TGI (SR; read-out: Log TGI (converted)): > 100 µM
- GI50 (PC-3): 51.3 µM
- LC50 (PC-3): > 100 µM
- TGI (PC-3; read-out: Log TGI (converted)): > 100 µM
- IC50 [3]: 2 µM
- GI50 (HCT-116): 42.7 µM
- CC50 (HCT-116; [4]): 34.7 µM
- TGI (HCT-116; read-out: Log TGI (converted)): > 100 µM
- GI50 (HCC 2998): > 100 µM
- CC50 (HCC 2998; [4]): > 100 µM
- TGI (HCC 2998; read-out: Log TGI (converted)): > 100 µM
- GI50 (RXF 393): > 100 µM
- LC50 (RXF 393): > 100 µM
- TGI (RXF 393; read-out: Log TGI (converted)): > 100 µM
- GI50 (NCI-H23): > 100 µM
- CC50 (NCI-H23; [4]): > 100 µM
- TGI (NCI-H23; read-out: Log TGI (converted)): > 100 µM
- GI50 (SF-539): 100 µM
- LC50 (SF-539): > 100 µM
- TGI (SF-539; read-out: Log TGI (converted)): > 100 µM
- GI50 (Malme-3M): 83.2 µM
- CC50 (Malme-3M; [4]): > 100 µM
- TGI (Malme-3M; read-out: Log TGI (converted)): > 100 µM
- GI50 (MCF7): 93.3 µM
- LC50 (MCF7): > 100 µM
- TGI (MCF7; read-out: Log TGI (converted)): > 100 µM
- GI50 (OVCAR-8): > 100 µM
- LC50 (OVCAR-8): > 100 µM
- TGI (OVCAR-8; read-out: Log TGI (converted)): > 100 µM
